Results taken from ChEMBL document CHEMBL5380787, “Optimized M24B Aminopeptidase Inhibitors for CARD8 Inflammasome Activation” (J Med Chem, 2023).
pIC50: −log10 of the molar value. Active and inactive are the calls of the source. The rule behind the calls is not given here.

What was measured:
OCI-AML2 = assay: Cytotoxicity against human OCI-AML2 cells assessed as reduction in cell viability at 1 uM incubated for 24 hrs by celltiter-glo assay relative to control; type: functional
Summary of the method: (§1)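 Single-dose viability screen. MV4;11 or OCI-AML2 cells at 2000 cells/well were exposed to 1 μM compound for 24 h. Viability was read by CellTiter-Glo luminescence and expressed as percent inhibition. Values are means of three biological replicates.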

MV4-11 [1] = assay: Cytotoxicity against human MV4-11 cells assessed as reduction in cell viability incubated for 24 hrs by celltiter-glo assay; type: functional, cell-based; settings: MV4-11, 24 h
Summary of the method: (§2)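 MV4;11 cells (WT or CASP1−/−), grown in RPMI 1640 with 10% FBS at 37 °C, 5% CO2, plated 2000 cells/well, dosed by pintool across 100 μM to 15.2 nM in three-fold steps for 24 h. Viability by CellTiter-Glo luminescence after 2 min shaking and 10 min at 25 °C. IC50 as mean ± SEM of three biological replicates.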

MV4-11 [2] = assay: Cytotoxicity against CASP1 knockout human MV4-11 cells assessed as reduction in cell viability incubated for 24 hrs by celltiter-glo assay; type: functional, cell-based; settings: MV4-11, 24 h; summary of the method: as §2
Xaa-Pro aminopeptidase 1 [3] = molecular target: T1, Xaa-Pro aminopeptidase 1 (Homo sapiens, UniProt Q9NQW7); assay: Inhibition of 6-His tagged XPNPEP1 (unknown origin) expressed in Escherichia coli Rosetta DE3 cells using H-Lys(abz)-Pro-Pro-pNA as substrate at 20 uM incubated for 60 mins by fluorescence based analysis relative to control
Summary of the method: (§3)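 His6-tagged XPNPEP1 was expressed in E. coli Rosetta DE3 (IPTG, 16 h, 37 °C) and purified on TALON resin. Enzyme at 3.5 nM was exposed to compound, then H-Lys(abz)-Pro-Pro-pNA was added at 100 μM final. Fluorescence (Ex/Em 320/410) was followed for 60 min. Single-point inhibition used 20 μM; IC50 as mean ± SEM of three biological replicates.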

MV4-11 [4] = assay: Cytotoxicity against human MV4-11 cells assessed as reduction in cell viability at 1 uM incubated for 24 hrs by celltiter-glo assay relative to control; type: functional; summary of the method: as §1
[5] = molecular target: T2, Xaa-Pro dipeptidase (Homo sapiens) (UniProt P12955); assay: Inhibition of recombinant human PEPD using Ala-Pro as substrate assessed as alanine release by measuring increase in fluorescense signal at 1 uM by fluorescence based analysis relative to control
T2 sequence (whole entry): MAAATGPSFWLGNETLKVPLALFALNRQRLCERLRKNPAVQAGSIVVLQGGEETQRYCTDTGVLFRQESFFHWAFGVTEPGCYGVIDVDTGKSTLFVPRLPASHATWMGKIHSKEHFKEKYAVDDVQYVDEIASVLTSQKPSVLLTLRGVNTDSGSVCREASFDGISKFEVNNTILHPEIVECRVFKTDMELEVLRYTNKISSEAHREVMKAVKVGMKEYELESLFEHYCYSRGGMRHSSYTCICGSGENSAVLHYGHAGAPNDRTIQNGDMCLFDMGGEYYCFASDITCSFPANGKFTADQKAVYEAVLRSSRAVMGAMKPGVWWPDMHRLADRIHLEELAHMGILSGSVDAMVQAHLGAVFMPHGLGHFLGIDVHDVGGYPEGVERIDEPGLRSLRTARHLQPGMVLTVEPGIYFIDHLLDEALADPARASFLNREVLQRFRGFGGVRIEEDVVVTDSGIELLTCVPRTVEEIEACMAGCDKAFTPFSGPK
Summary of the method: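 Recombinant human PEPD at 50 nM was incubated with Ala-Pro at 40 μM final and compound. Released alanine was detected by coupled alanine transaminase/pyruvate oxidase conversion to H2O2 and resorufin fluorescence (Ex/Em 535/587 nm) at 25 °C.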

MV4-11 [6] = assay: Cytotoxicity against human MV4-11 cells assessed as reduction in cell viability at 0.015 to 100 uM incubated for 24 hrs by celltiter-glo assay; type: functional; settings: dose 0.015-100 µM; summary of the method: as §2
MV4-11 [7] = assay: Cytotoxicity against CASP1 knockout human MV4-11 cells assessed as reduction in cell viability at 0.015 to 100 uM incubated for 24 hrs by celltiter-glo assay; type: functional; settings: dose 0.015-100 µM; summary of the method: as §2
Xaa-Pro aminopeptidase 1 [8] = molecular target: T1, Xaa-Pro aminopeptidase 1; assay: Inhibition of 6-His tagged XPNPEP1 (unknown origin) expressed in Escherichia coli Rosetta DE3 cells using H-Lys(abz)-Pro-Pro-pNA as substrate incubated for 60 mins by fluorescence based analysis; summary of the method: as §3
[9] = Stability in human MV4-11 cells assessed as retention time of parent compound incubated for 24 hrs by LC/MS analysis; type: ADME, cell-based; settings: mv4-11, 24 h
Summary of the method: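 Compound was held in MV4;11 conditioned medium for 24 h at 37 °C, then LC/MS was run, recording the retention times of the parent ester and its free acid.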

[10] = molecular target: T2, Xaa-Pro dipeptidase (Homo sapiens); assay: (§4) Inhibition of recombinant human PEPD using Ala-Pro as substrate assessed as alanine release by measuring increase in fluorescense signal by fluorescence based analysis
Xaa-Pro dipeptidase = molecular target: T3, Xaa-Pro dipeptidase (Homo sapiens, UniProt P12955); assay: as §4
T3 sequence (P12955 whole entry): T2 sequence (whole entry)

T1 sequence (Q9NQW7 whole entry): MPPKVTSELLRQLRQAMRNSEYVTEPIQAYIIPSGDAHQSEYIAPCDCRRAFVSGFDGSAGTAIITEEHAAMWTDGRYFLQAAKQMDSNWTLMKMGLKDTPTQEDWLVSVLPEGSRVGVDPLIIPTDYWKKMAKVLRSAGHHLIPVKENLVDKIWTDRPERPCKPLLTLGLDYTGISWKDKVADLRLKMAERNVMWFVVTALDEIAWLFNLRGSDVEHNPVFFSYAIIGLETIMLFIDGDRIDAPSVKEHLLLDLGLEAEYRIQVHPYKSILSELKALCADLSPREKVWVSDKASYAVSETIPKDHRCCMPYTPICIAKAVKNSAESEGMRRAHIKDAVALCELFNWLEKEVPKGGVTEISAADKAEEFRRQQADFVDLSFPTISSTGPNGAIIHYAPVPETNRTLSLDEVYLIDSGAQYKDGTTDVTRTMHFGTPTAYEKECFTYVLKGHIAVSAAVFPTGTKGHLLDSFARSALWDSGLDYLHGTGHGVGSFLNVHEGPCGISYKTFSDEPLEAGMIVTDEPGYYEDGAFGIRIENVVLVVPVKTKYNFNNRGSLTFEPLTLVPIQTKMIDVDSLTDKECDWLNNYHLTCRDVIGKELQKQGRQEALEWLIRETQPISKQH

| SMILES | pIC50 (MV4-11 [1]) | Activity (MV4-11 [6]) [%] | Activity (MV4-11 [7]) [%] | also measured |
| --- | --- | --- | --- | --- |
| COC(=O)[C@H](Cc1ccccc1)NC(=O)[C@@H]1CCCN1C(=O)[C@@H](O)[C@H](N)CC(C)C | 6.18 | – | – | Activity (OCI-AML2): 42%; pIC50 (MV4-11 [2]): < 4.70; inhibition (Xaa-Pro aminopeptidase 1 [3]): 81%; Activity (MV4-11 [4]): 72%; inhibition [5]: 43% |
| CC[C@H](C)[C@H](NC(=O)[C@@H]1CCCN1C(=O)[C@@H](O)[C@H](N)CC(C)C)C(=O)OC | 6.22 | – | – | Activity (OCI-AML2): 42%; pIC50 (MV4-11 [2]): < 4.70; inhibition (Xaa-Pro aminopeptidase 1 [3]): 68%; Activity (MV4-11 [4]): 56%; inhibition [5]: 48% |
| CC(C)C[C@H](NC(=O)[C@@H]1CCCN1C(=O)[C@@H](O)[C@H](N)CC(C)C)C(=O)N(C)C | 5.09 | – | – | – |
| CC(C)CCNC(=O)[C@H](CC(C)C)NC(=O)[C@@H]1CCCN1C(=O)[C@@H](O)[C@H](N)CC(C)C | 6.00 | – | – | – |
| CC(C)C[C@H](NC(=O)[C@@H]1CCCN1C(=O)[C@@H](O)[C@H](N)CC(C)C)C(N)=O | < 4.00 | – | – | – |
| COC(=O)[C@@H]1CCCN1C(=O)[C@@H](O)[C@H](N)c1ccccc1 | 4.82 | 32 | 97 | – |
| CC(C)CCNC(=O)[C@@H]1CCCN1C(=O)[C@@H](O)[C@H](N)CC(C)C | 4.82 | 20 | 92 | – |
| CC(C)C[C@@H](N)[C@H](O)C(=O)N1CCC[C@H]1C(N)=O | 4.77 | 35 | 96 | – |
| CC(C)C[C@H](NC(=O)[C@@H]1CCCN1C(=O)[C@@H](O)[C@H](N)CC(C)C)C(=O)O | – | – | – | inhibition (Xaa-Pro aminopeptidase 1 [8]): Active; Retention_time [9]: 2.6 min; inhibition [10]: Active |
| COC(=O)[C@H](C)NC(=O)[C@@H]1CCCN1C(=O)[C@@H]1CCCN1C(=O)[C@@H](O)[C@H](N)CC(C)C | 4.46 | – | – | Activity (OCI-AML2): 95%; pIC50 (MV4-11 [2]): < 4.00; inhibition (Xaa-Pro aminopeptidase 1 [3]): 23%; Activity (MV4-11 [4]): 107%; inhibition [5]: 96% |
| COC(=O)[C@@H]1CCCN1C(=O)[C@@H](O)[C@H](N)CCC(F)(F)F | < 4.00 | 68 | 100 | – |
| CC(C)C[C@H](NC(=O)[C@@H]1CCCN1C(=O)[C@@H](O)[C@H](N)CC(C)C)C(=O)NC(C)(C)C | 5.14 | – | – | – |
| CC(C)C[C@H](NC(=O)[C@@H]1CCCN1C(=O)[C@@H](O)[C@H](N)CC(C)C)C(=O)NCCc1ccc2ccccc2c1 | 6.37 | – | – | – |
| CC(C)C[C@@H](N)[C@H](O)C(=O)N1CCC[C@H]1CNS(C)(=O)=O | < 4.00 | 89 | 97 | pIC50 (Xaa-Pro dipeptidase): < 4.00 |
| COC(=O)[C@H](CC(C)C)NC(=O)[C@@H](O)[C@H](N)Cc1ccccc1 [BESTATIN METHYL ESTER] | 5.41 | 11 | 11 | pIC50 (Xaa-Pro aminopeptidase 1 [8]): 3.53; pIC50 (Xaa-Pro dipeptidase): < 4.00 |
| CCCC[C@@H](N)[C@H](O)C(=O)N1CCC[C@H]1C(=O)OC | 4.96 | 20 | 98 | – |
| CC(C)C[C@H](NC(=O)[C@@H]1CCCN1C(=O)[C@@H](O)[C@H](N)CC(C)C)C(=O)NCCc1ccccc1 | 6.08 | – | – | Retention_time [9]: 3.24 min |
| COC(=O)[C@@H]1CCCN1C(=O)[C@@H](O)[C@H](N)C12CC3CC(CC(C3)C1)C2 | < 4.00 | 83 | 98 | – |
| COC(=O)[C@@H]1CCCN1C(=O)[C@@H](O)[C@H](N)CCCCO | < 4.00 | 87 | 92 | – |
| COC(=O)[C@@H]1C[C@H](C)CN1C(=O)[C@@H](O)[C@H](N)CC(C)C | 5.25 | 10 | 96 | – |
| CC(C)C[C@@H](N)[C@H](O)C(=O)N1CCCC1 | < 4.00 | 91 | 85 | pIC50 (Xaa-Pro dipeptidase): < 4.00 |

| SMILES | pIC50 (MV4-11 [1]) | Activity (MV4-11 [6]) [%] | Activity (MV4-11 [7]) [%] | also measured |
| --- | --- | --- | --- | --- |
| COC(=O)[C@H](Cc1ccccc1)NC(=O)[C@@H](O)[C@H](N)CC(C)C | 5.27 | 8 | 7 | pIC50 (Xaa-Pro dipeptidase): < 4.00 |
| COC(=O)[C@@H]1CC2(CC2)CN1C(=O)[C@@H](O)[C@H](N)CC(C)C | 5.09 | 43 | 101 | – |
| COC(=O)[C@@H]1CCCN1C(=O)[C@@H](O)[C@H](N)Cc1ccccc1 | < 4.00 | 73 | 97 | – |
| CC(C)C[C@H](NC(=O)[C@@H]1CCCN1C(=O)[C@@H](O)[C@H](N)CC(C)C)C(=O)N1CCC1 | < 4.00 | – | – | – |
| CC(C)C[C@@H](N)[C@H](O)C(=O)N1CCC[C@H]1c1nnn[nH]1 | < 4.00 | 85 | 95 | – |
| COC(=O)[C@@H]1CCCN1C(=O)[C@@H](O)[C@H](N)CC(C)(C)C | < 4.00 | 20 | 100 | – |
| CC(C)C[C@H](NC(=O)[C@@H]1CCCN1C(=O)[C@@H](O)[C@H](N)CC(C)C)C(=O)NCCF | 5.52 | – | – | – |
| COC(=O)[C@@H]1CCCN1C(=O)[C@@H](O)[C@H](N)c1ccc2ccoc2c1 | 4.22 | 44 | 85 | – |
| CC(C)C[C@H](NC(=O)[C@@H]1CCCN1C(=O)[C@@H](O)[C@H](N)CC(C)C)C(=O)NCCc1ccc2cc[nH]c2c1 | 5.89 | – | – | pIC50 (Xaa-Pro aminopeptidase 1 [8]): 5.70; pIC50 (Xaa-Pro dipeptidase): 5.00 |
| COC(=O)[C@@H]1CCCN1C(=O)[C@@H](O)[C@H](N)C(C)C | 4.34 | 23 | 104 | – |
| CONC(=O)[C@@H]1CCCN1C(=O)[C@@H](O)[C@H](N)CC(C)C | < 4.00 | 95 | 103 | – |
| COC(=O)[C@H](CC(C)C)NC(=O)[C@@H](O)[C@H](N)CC(C)C | 4.72 | 30 | 12 | – |
| COC(=O)[C@@H]1CCCN1C(=O)[C@@H](O)[C@@H](N)c1cccs1 | 5.00 | 22 | 71 | – |
| COC(=O)[C@@H]1CCCN1C(=O)[C@@H](O)[C@@H](N)c1ccco1 | 4.85 | 23 | 71 | – |
| COC(=O)[C@@H]1C[C@H](F)CN1C(=O)[C@@H](O)[C@H](N)CC(C)C | 4.21 | 32 | 94 | – |
| CONC(=O)[C@H](CC(C)C)NC(=O)[C@@H]1CCCN1C(=O)[C@@H](O)[C@H](N)CC(C)C | < 4.00 | – | – | – |
| C[C@H](NC(=O)[C@@H]1CCCN1C(=O)[C@@H]1CCCN1C(=O)[C@@H](O)[C@H](N)Cc1ccccc1)C(N)=O | < 4.70 | – | – | pIC50 (MV4-11 [2]): < 4.70 |
| COC(=O)[C@@H]1CCCN1C(=O)[C@@H](O)[C@H](N)C1CC1 | < 4.00 | 85 | 102 | – |
| COC(=O)[C@@H]1C[C@H](O)CN1C(=O)[C@@H](O)[C@H](N)CC(C)C | < 4.00 | 99 | 102 | pIC50 (Xaa-Pro dipeptidase): < 4.00 |
| CC(C)C[C@H](NC(=O)[C@@H]1CCCN1C(=O)[C@@H](O)[C@H](N)CC(C)C)C(=O)NCCc1ccc(-c2ccccc2)cc1 | 6.19 | – | – | – |
| CC(C)C[C@H](NC(=O)[C@@H]1CCCN1C(=O)[C@@H](O)[C@H](N)CC(C)C)C(=O)NS(=O)(=O)N(C)C | < 4.00 | – | – | – |
